Test results from ChEMBL document CHEMBL1149086, “Antimalarial and antitumor evaluation of novel C-10 non-acetal dimers of 10beta-(2-hydroxyethyl)deoxoartemisinin” (J Med Chem, 2004).

Experiments:
LOX IMVI = experiment: Concentration required to achieve total growth inhibition against melanoma LOX IMVI cell line; format: functional; details: Homo sapiens
MCF7 [1] = experiment: Concentration required to achieve total growth inhibition against breast MCF-7 cancer cell line; format: functional; details: Homo sapiens
MCF7 [2] = experiment: Concentration of the drug required to achieve 50% cytotoxicity against breast MCF-7 cancer cell line; format: cell-based; details: human
Malme-3M [3] = experiment: inhibition against melanoma MALME-3M cell line; format: functional; details: Homo sapiens
Malme-3M [4] = experiment: Concentration of the drug required to achieve 50% cytotoxicity against melanoma MALME-3M cell line; format: cell-based; details: human
MOLT-4 [5] = experiment: Concentration required to achieve total growth inhibition against leukemia MOLT-4 cell line; format: functional; details: Homo sapiens
Malme-3M [6] = experiment: Concentration required to achieve total growth inhibition against melanoma MALME-3M cell line; format: functional; details: Homo sapiens
MOLT-4 [7] = experiment: Concentration of the drug required to achieve 50% cytotoxicity against leukemia MOLT-4 cell line; format: functional; details: Homo sapiens, read-out: LC50 (the source's name)
NCI/ADR-RES [8] = experiment: inhibition against breast NCI/ ADR-RES cancer cell line; format: functional; details: Homo sapiens
NCI/ADR-RES [9] = experiment: Concentration of the drug required to achieve 50% cytotoxicity against breast NCI/ ADR-RES cancer cell line; format: cell-based; details: human
NCI/ADR-RES [10] = experiment: Concentration required to achieve total growth inhibition against breast NCI/ ADR-RES cancer cell line; format: functional; details: Homo sapiens
PC-3 [11] = experiment: Concentration of the drug required to achieve 50% cytotoxicity against prostate PC-3 cell line; format: cell-based; details: human
PC-3 [12] = experiment: inhibition against prostate PC-3 cell line; format: functional; details: Homo sapiens
Plasmodium falciparum = experiment: In vitro antimalarial activity against Plasmodium falciparum HB3 by [3H]hypoxanthine uptake; format: functional, organism-based
PC-3 [13] = experiment: Concentration required to achieve total growth inhibition against prostate PC-3 cell line; format: functional; details: Homo sapiens
RPMI-8226 [14] = experiment: Concentration of the drug required to achieve 50% cytotoxicity against leukemia RPMI-8226 cell line; format: functional; details: Homo sapiens, read-out: LC50 (the source's name)
RPMI-8226 [15] = experiment: Concentration required to achieve total growth inhibition against leukemia RPMI-8226 cell line; format: functional; details: Homo sapiens
SW-620 [16] = experiment: inhibition against colon SW-620 cancer cell line; format: functional; details: Homo sapiens
SW-620 [17] = experiment: Concentration of the drug required to achieve 50% cytotoxicity against colon SW-620 cancer cell line; format: cell-based; details: human
SR [18] = experiment: inhibition against leukemia SR cell line; format: functional; details: Homo sapiens
SR [19] = experiment: Concentration of the drug required to achieve 50% cytotoxicity against leukemia SR cell line; format: functional; details: Homo sapiens, read-out: LC50 (the source's name)
SR [20] = experiment: Concentration required to achieve total growth inhibition against leukemia SR cell line; format: functional; details: Homo sapiens
SW-620 [21] = experiment: Concentration required to achieve total growth inhibition against colon SW-620 cancer cell line; format: functional; details: Homo sapiens
SK-MEL-5 [22] = experiment: inhibition against melanoma SK-MEL-5 cell line; format: functional; details: Homo sapiens
SK-MEL-5 [23] = experiment: Concentration required to achieve total growth inhibition against melanoma SK-MEL-5 cell line; format: functional; details: Homo sapiens
[24] = Concentration of the drug required to achieve 50% cytotoxicity against leukemia CCRF-CEM cell line; format: functional; details: Homo sapiens, read-out: LC50 (the source's name)
T47D [25] = experiment: inhibition against breast T-47D cancer cell line; format: functional; details: Homo sapiens
T47D [26] = experiment: Concentration of the drug required to achieve 50% cytotoxicity against breast T-47D cancer cell line; format: cell-based; details: human
T47D [27] = experiment: Concentration required to achieve total growth inhibition against breast T-47D cancer cell line; format: functional; details: Homo sapiens
UACC-62 [28] = experiment: inhibition against melanoma UACC-62 cell line; format: functional; details: Homo sapiens
UACC-62 [29] = experiment: Concentration of the drug required to achieve 50% cytotoxicity against melanoma UACC-62 cell line; format: cell-based; details: human
UACC-62 [30] = experiment: Concentration required to achieve total growth inhibition against melanoma UACC-62 cell line; format: functional; details: Homo sapiens
HL-60 = experiment: Inhibitory concentration against HL60 cells; format: functional, cell-based; details: Homo sapiens
Procedure, shortened: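 HL60 (2.5 × 10⁴/well) or Jurkat (1 × 10⁵/well) in RPMI-1640 with 10% FBS and 1% L-glutamine, 5% CO2, 37 °C. Exposed to 10⁻¹⁰–10⁻⁴ M for 72 h, final DMSO below 0.5% v/v. [3H]-thymidine (0.5 μCi) added for the final 24 h. Incorporation counted by β-scintillation.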

SK-MEL-5 [31] = experiment: Concentration of the drug required to achieve 50% cytotoxicity against melanoma SK-MEL-5 cell line; format: cell-based; details: human
RPMI-8226 [32] = experiment: inhibition against leukemia RPMI-8226 cell line; format: functional; details: Homo sapiens
K562 = experiment: inhibition against leukemia K-562 cell line; format: functional; details: Homo sapiens
MCF7 [33] = experiment: inhibition against breast MCF-7 cancer cell line; format: functional; details: Homo sapiens

C[C@H]1[C@@H](CCOP(=O)(OCC[C@H]2O[C@@H]3OC4(C)CC[C@H]5[C@H](C)CC[C@@H]([C@H]2C)[C@@]35OO4)Oc2ccccc2)O[C@@H]2OC3(C)CC[C@H]4[C@H](C)CC[C@@H]1[C@@]24OO3 (single isomer, unassigned)
TGI (LOX IMVI): 15.6 µM
TGI (MCF7 [1]): > 100 µM
LC50 (MCF7 [2]): > 100 µM
GI50 (Malme-3M [3]): 0.194 µM
LC50 (Malme-3M [4]): > 100 µM
TGI (MOLT-4 [5]): 11.9 µM
TGI (Malme-3M [6]): 30.8 µM
CC50 (MOLT-4 [7]): > 100 µM
GI50 (NCI/ADR-RES [8]): 0.5 µM
LC50 (NCI/ADR-RES [9]): > 100 µM
TGI (NCI/ADR-RES [10]): 45.2 µM
LC50 (PC-3 [11]): > 100 µM
GI50 (PC-3 [12]): < 0.01 µM
IC50 (Plasmodium falciparum): 0.00018 µM
TGI (PC-3 [13]): 65.5 µM
CC50 (RPMI-8226 [14]): > 100 µM
TGI (RPMI-8226 [15]): 0.01 µM
GI50 (SW-620 [16]): < 0.01 µM
LC50 (SW-620 [17]): > 100 µM
GI50 (SR [18]): < 0.01 µM
CC50 (SR [19]): > 100 µM
TGI (SR [20]): 0.263 µM
TGI (SW-620 [21]): 100 µM
GI50 (SK-MEL-5 [22]): 0.013 µM
TGI (SK-MEL-5 [23]): 2.25 µM
CC50 [24]: > 100 µM
GI50 (T47D [25]): 0.0256 µM
LC50 (T47D [26]): > 100 µM
TGI (T47D [27]): < 10 µM
GI50 (UACC-62 [28]): 0.0753 µM
LC50 (UACC-62 [29]): > 100 µM
TGI (UACC-62 [30]): 21.8 µM
IC50 (HL-60): 0.241 µM
LC50 (SK-MEL-5 [31]): > 100 µM
GI50 (RPMI-8226 [32]): < 0.01 µM
GI50 (K562): < 0.01 µM
GI50 (MCF7 [33]): 0.106 µM
